# Bioassay records as filed in PubChem BioAssay.
# RAD54 inh = inhibitors of human RAD54 branch migration; RAD54 Holliday junction branch migration, FAM/BHQ fluorescence; inhibition, % at 10.4 µM; actives 0.14% (n = 360,000); AID 602329;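 active = mean normalized replicate activity at least 40 and at least half of replicates scoring 40 or more; inconclusive = only one of the two criteria met; inactive = mean below 40 and under half of replicates reaching 40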;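 note: inhibitors cause a drop in the FAM fluorescence signal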
# Target sequence (Q92698 whole entry, looked up): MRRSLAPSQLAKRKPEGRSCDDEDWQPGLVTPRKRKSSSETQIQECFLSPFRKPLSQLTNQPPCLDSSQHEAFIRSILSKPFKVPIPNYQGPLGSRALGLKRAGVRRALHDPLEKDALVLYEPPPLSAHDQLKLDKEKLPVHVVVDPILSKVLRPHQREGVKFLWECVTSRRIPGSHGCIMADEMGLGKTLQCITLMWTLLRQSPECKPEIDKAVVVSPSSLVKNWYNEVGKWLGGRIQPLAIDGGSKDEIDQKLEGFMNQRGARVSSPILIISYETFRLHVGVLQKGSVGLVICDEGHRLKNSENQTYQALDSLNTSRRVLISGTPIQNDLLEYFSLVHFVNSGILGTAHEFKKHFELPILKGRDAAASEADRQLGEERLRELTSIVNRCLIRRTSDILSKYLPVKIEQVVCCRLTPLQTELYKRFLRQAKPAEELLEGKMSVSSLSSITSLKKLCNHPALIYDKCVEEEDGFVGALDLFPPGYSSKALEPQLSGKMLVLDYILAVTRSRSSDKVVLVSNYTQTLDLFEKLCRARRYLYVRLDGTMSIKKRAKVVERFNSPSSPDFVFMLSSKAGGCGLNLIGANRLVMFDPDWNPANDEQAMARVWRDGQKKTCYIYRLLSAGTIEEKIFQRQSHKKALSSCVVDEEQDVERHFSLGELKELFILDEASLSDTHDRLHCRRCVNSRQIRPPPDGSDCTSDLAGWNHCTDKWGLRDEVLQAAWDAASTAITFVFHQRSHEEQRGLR
# dFosB act = enhances mouse delta FosB homodimer DNA binding. P13346. activation, % at 25 µM. purified delta FosB, TAMRA-CDK5 oligo fluorescence polarization; percent of positive-control signal above neutral wells. actives 0.99% (n = 340,000). AID 493131;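 active = mean activation above about 17%, with every replicate also reaching it, limit read from the data, passing the limit was not always enough; inconclusive = only one of the two conditions met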
# AF4-AF9 inh = MLL-AF4/AF9 protein interaction inhibition. inhibition, % at 10 µM. AID 651704. actives 0.47% (n = 350,000). P42568. AlphaScreen, biotin-AF4 peptide binding to FLAG-AF9;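 active = every replicate reaching a set inhibition limit, whatever the replicate mean, cut at about 25% in these data; inconclusive = mean inhibition reaches that limit but some replicates miss it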
# S100A4 inh HTS = S100A4-myosin IIA interaction inhibition; inhibition, % at 10.7 µM; actives 0.14% (n = 360,000); AID 652163; P26447; S100A4/TAMRA-MyoIIA peptide fluorescence polarization;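 active = mean inhibition of at least 70% across replicates, with every replicate also reaching that level; inconclusive = mean inhibition reaches 70% but some replicates fall short; inactive = mean inhibition below 70%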
#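 Compound dosing: one dose per compound; test system: human S100A4 monomer with TAMRA-labelled myosin IIA peptide; probe or stimulus: TAMRA-labelled myosin IIA heavy-chain peptide probe, 5 nM; medium: HEPES buffer with Ca2+, pH 7.2; schedule: 5 min incubation before reading; benchmarks: neutral control DMSO, positive control TFP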
# RAD52 anneal inh = inhibitors of human RAD52 DNA annealing. P43351. recombinant RAD52 DNA annealing, FRET fluorescence. inhibition, % at 18.7 µM. actives 0.46% (n = 360,000). AID 651710;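 active = every replicate showing at least 50% inhibition; inconclusive = mean inhibition at least 50% but not in every replicate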
# A number is an active result; - = inactive; ? = inconclusive; . = no result shown. An excerpt weighted towards active compounds, which were near 1.5% of everything screened.
SMILES,RAD54 inh,dFosB act,AF4-AF9 inh,S100A4 inh HTS,RAD52 anneal inh
COCC(=O)N1C[C@H](C)[C@@H](OC)CN(C)C(=O)c2ccc(NS(C)(=O)=O)cc2OC[C@H]1C,-,.,-,-,-
O=C(C[C@H]1C[C@@H]2c3cc(NC(=O)C4CCOCC4)ccc3O[C@@H]2[C@@H](CO)O1)NCc1ccncc1,-,.,-,-,-
NC(=O)c1ccc(Nc2nc(C(N)COCc3ccccc3)cs2)cc1 (stereo unspecified),-,.,-,-,-
CNC[C@H]1Oc2cc(C#Cc3ccc(OC)cc3)ccc2S(=O)(=O)N([C@@H](C)CO)C[C@@H]1C,-,.,-,-,52
N#Cc1ccccc1Sc1ccccc1C(=O)NCC(c1ccco1)N1CCCC1 (stereo unspecified),.,-,27,-,-
CCCN(C)C[C@H]1OCCCC[C@@H](C)Oc2ccc(NS(=O)(=O)c3ccccc3)cc2C(=O)N([C@@H](C)CO)C[C@H]1C,-,.,-,-,54.4
O=C(Cn1cnc2ccccc2c1=O)Nc1nnc(C2CC2)s1,-,-,.,.,.
CO[C@H]1CN(C)C(=O)c2cc(NS(=O)(=O)c3c(C)noc3C)ccc2OC[C@H](C)NC[C@H]1C,-,.,-,-,-
N#C/C(=C(/O)COC(=O)c1ccc(Cl)c(S(=O)(=O)N2CCOCC2)c1)c1nc2ccccc2[nH]1,.,-,-,-,-
CC(=O)N1CC2(C1)[C@H](c1ccc(-c3cccc(F)c3)cc1)[C@@H](CO)N2CC1CCCC1,.,.,-,-,-
Cn1c(SCC(=O)N/N=C/C=C\c2ccccc2[N+](=O)[O-])nc2ccccc21,-,20,-,-,-
O=c1[nH]c2ccc(Br)cc2c(-c2ccccc2)c1N1CCOCC1,-,-,25.0,-,-
Cc1cc(N/N=C(/CCC(=O)O)C(=O)O)nc2ccccc12,.,-,-,-,-
Cc1ccc(NC(=O)c2c(C)nc3ccccn23)cc1C,.,-,-,-,-
C=CCn1cc(C(=O)N2CCN(CC)CC2)c(=O)c2cc(S(=O)(=O)N(CC)CC)ccc21,-,-,45,-,-
COc1ccc2c3c(n(C)c2c1)[C@H](CO)N(C(=O)C1CC1)CC31CCN(Cc2cccc(F)c2)CC1,.,.,26,-,-
COc1ccc(/C=N/Nc2nc(N3CCCC3)nc(N3CCCC3)n2)cc1,-,-,-,-,-
CCOC(=O)c1c(C)[nH]c(C(=O)OCC(=O)Nc2sccc2C(N)=O)c1C,.,22,-,-,-
C[C@@H]1CN([C@@H](C)CO)S(=O)(=O)c2ccc(-c3ccc(C(=O)N(C)C)cc3)cc2O[C@@H]1CN(C)C(=O)C1CCCCC1,-,.,30,-,-
CCN1CCN(Cc2ccc(NC(=O)c3ccc(C)c(NC(=O)C4=NN(c5ccccc5)C(=O)C4)c3)cc2C(F)(F)F)CC1,-,66.3,-,-,-
COc1ccc2c3c(n(C)c2c1)[C@@H](CO)N(C(=O)C1CCC1)CC31CCN(Cc2cccc(F)c2)CC1,.,.,29,-,-
Cc1ccnc(NC(=O)c2cc3ccccc3oc2=O)c1,.,-,-,-,-
C[C@@H]1CN([C@H](C)CO)S(=O)(=O)c2ccc(C#C[C@@H](C)O)cc2O[C@@H]1CN(C)C(=O)C1CC1,-,.,-,121,-
COc1ccc2c3c(n(C)c2c1)[C@H](CO)N(C(=O)Nc1ccc(F)cc1)CC31CCN(Cc2ccccc2F)CC1,.,.,-,-,55
Cc1ccc(S(=O)(=O)N2C[C@H](O)COC[C@@H]3O[C@H](CC(=O)NCC4CCCCC4)CC[C@H]32)cc1,-,.,-,-,54.3
SMILES,RAD54 inh,dFosB act,AF4-AF9 inh,S100A4 inh HTS,RAD52 anneal inh
COc1ccc(CC(N)c2csc(NC(=O)Nc3ccccc3Oc3ccccc3)n2)cc1 (stereo unspecified),-,.,-,-,77
CCC(=O)N(C)C[C@H]1Oc2cc(Br)ccc2S(=O)(=O)N([C@H](C)CO)C[C@@H]1C,-,.,-,-,-
CCN1CCN(Cc2ccc(NC(=O)c3cc(NC(=O)C4=NN(c5ccccc5)C(=O)C4)cc(OC)c3)cc2C(F)(F)F)CC1,-,60.2,-,-,-
CN(C)CC(=O)N1CCCCN2[C@H](CO)[C@H](c3ccc(/C=C/c4ccccc4)cc3)[C@@H]2C1,-,.,-,-,55
COc1ccc(-c2cc(C(F)(F)F)c3c(N)c(C(=O)NCCSC)sc3n2)cc1,-,-,-,-,-
CN1c2ccc(C3=CCCCC3)cc2[C@@H]2[C@@H](CCN2C(=O)C2CCC2)[C@@H]1CO,.,.,28.4,-,-
Cc1ccc2nc(-c3ccc(NC(=O)c4ccco4)cc3)[nH]c2c1,-,43,-,-,-
CCCCCCOc1ccc(/C(C)=N/NC2=NCCN2)cc1[N+](=O)[O-],.,55,-,-,-
C[C@H]1CN([C@@H](C)CO)C(=O)c2cc(NC(=O)NC3CCCCC3)ccc2O[C@H]1CN(C)S(=O)(=O)c1ccccc1,-,.,-,-,-
COc1ccc(-c2c(C#Cc3ccsc3)c3cc(-c4ccc5[nH]ccc5c4)ccc3n2C)cc1,-,17,-,-,-
Cc1cc(N(CCO)CCO)ccc1N=Nc1cc(F)ccc1F,-,-,35,-,-
COCC(=O)N1C[C@H](C)[C@H](OC)CN(C)C(=O)c2cc(NC(=O)c3ccccc3)ccc2OC[C@H]1C,-,.,-,-,-
C[C@H]1CCCCO[C@@H](CN(C)C(=O)CCCN(C)C)[C@@H](C)CN([C@@H](C)CO)C(=O)c2cc(NS(=O)(=O)c3ccc(Cl)cc3)ccc2O1,-,.,-,-,53.5
CCCNC(=O)[C@H]1[C@H](CO)[C@H]2Cn3c(ccc(-c4cccc(OC)c4)c3=O)[C@@H]1N2CC,.,.,-,-,-
CCC1CCC(C(=O)NC(C(=O)NCCc2ccc(S(N)(=O)=O)cc2)C(C)C)CC1 (stereo unspecified),-,73,-,-,-
Cc1nc(NC2=NCN(Cc3cccnc3)CN2)nc2ccccc12,-,-,.,.,.
CC(OC(=O)c1ccc(Cl)c(S(=O)(=O)Nc2ccc(F)cc2)c1)C(=O)NC(N)=O (stereo unspecified),-,-,40,-,-
C[C@H]1CCCCO[C@H](CN(C)S(=O)(=O)c2ccc(F)cc2)[C@@H](C)CN([C@@H](C)CO)C(=O)c2cc(NS(=O)(=O)c3ccccc3)ccc2O1,-,.,-,113.4,-
Cc1ccc(-c2noc(CCC(=O)Nc3ccccc3C)n2)cc1,-,-,.,.,.
COc1cccc(CNC(=O)CCn2c(=O)c3cccn3c3cccnc32)c1,-,-,-,-,-
